# Laboratory results from ChEMBL document CHEMBL3124909, “Heat shock protein 70 inhibitors. 2. 2,5'-thiodipyrimidines, 5-(phenylthio)pyrimidines, 2-(pyridin-3-ylthio)pyrimidines, and 3-(phenylthio)pyridines as reversible binders to an allosteric site on heat shock protein 70” (J Med Chem, 2014).
# pIC50: −log10 of the molar value. Calls of active or inactive are those of the source. The calls are words filed in the database; no cut-off is given here.
# Columns and labels:
# [1] = test system: MOLM-13; assay: Induction of apoptosis in human MOLM13 cells assessed as caspase 3/7 activation after 16 hrs by fluorescence assay; type: functional, cell-based; details: for pIC50: Homo sapiens, MOLM-13, 16 h, read-out: IC50
# In short: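 MOLM-13 cells at 30000/well in RPMI, held up to 24 h (37 °C, 5% CO2), then exposed 16 h to compound or DMSO. Buffer with 10 mM HEPES pH 7.5, 2 mM EDTA, 0.1% CHAPS and 25 μM Z-DEVD-R110 substrate added; fluorescence read once signal stabilized. Percent apoptotic increase calculated relative to control cells.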
# [2] = test system: Kasumi 1; assay: Cytotoxicity against human Kasumi-1 cells after 72 hrs by alamar blue assay; type: functional, cell-based; details: for pIC50: Homo sapiens, Kasumi 1, 72 h, read-out: IC50
# In short: (§1)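 Alamar Blue (resazurin) viability assay: attached cells (SKBr3) plated at 8000/well, suspension cells (Kasumi-1) at 20000/well, left 24 h at 37 °C, then drug added in triplicate for 72 h. Alamar Blue 50 μM added, fluorescence read 6 h later (ex 530, em 580 nm). Growth inhibition versus control corrected for time-zero population; IC50 = concentration giving 50% growth inhibition.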
# [3] = test system: SK-BR-3; assay: Inhibition of HSP70 in human SKBR3 cells assessed as Raf-1 degradation by Western blotting analysis; type: cell-based
# In short: (§2)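 Cells (SKBr3, MDA-MB-468, MiaPaCa-2 in DME/F12; MOLM-13 in RPMI; 10% FBS) grown to 60–70% confluence, then given inhibitor or DMSO. Lysis in 50 mM Tris pH 7.4, 150 mM NaCl, 1% NP-40. Protein measured by BCA, and client proteins or cleaved PARP detected by immunoblotting with peroxidase-conjugated secondary antibody.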
# [4] = test system: SK-BR-3; assay: Inhibition of HSP70 in human SKBR3 cells assessed as HER2 degradation by Western blotting analysis; type: cell-based; in short: as §2
# [5] = biological target: Heat shock protein HSP 90-beta (Homo sapiens) (UniProt P08238); assay: Displacement of GM-Cy3B from HSP90 in human SKBR3 cells after 24 hrs by fluorescence polarization assay; details: SK-BR-3
# [6] = Cytotoxicity against human SKBR3 cells after 72 hrs by alamar blue assay; type: functional, SK-BR-3; in short: as §1
# [7] = test system: SK-BR-3; assay: Induction of apoptosis in human SKBR3 cells assessed as c-PARP cleavage by Western blotting analysis; type: functional; in short: as §2
# [8] = test system: Heat shock 70 kDa protein (Homo sapiens); assay: Inhibition of HSP70 in human SKBR3 cells assessed as inhibition of HSP70-HOP-HSP90 complex formation after 24 hrs by Western blotting analysis; details: SK-BR-3
# [9] = test system: MIA PaCa-2; assay: Inhibition of HSP70 in human MIAPaCa2 cells assessed as Raf-1 degradation at 1 to 20 uM by Western blotting analysis; type: cell-based; in short: as §2
# [10] = biological target: Receptor-type tyrosine-protein kinase FLT3 (Homo sapiens) (UniProt P36888); assay: Inhibition of HSP70 in human MOLM13 cells assessed as mutant FLT3 degradation at 1 to 20 uM by Western blotting analysis; type: cell-based; details: MOLM-13; in short: as §2
# [11] = test system: MDA-MB-468; assay: Inhibition of HSP70 in human MDA-MB-468 cells assessed as STAT-3 degradation at 0.5 to 25 uM by Western blotting analysis; type: cell-based; in short: as §2
# [12] = test system: MOLM-13; assay: Inhibition of HSP70 in human MOLM13 cells assessed as STAT5 degradation at 1 to 20 uM by Western blotting analysis; type: cell-based; in short: as §2
# [13] = test system: MIA PaCa-2; assay: Inhibition of HSP70 in human MIAPaCa2 cells assessed as AKT degradation at 1 to 20 uM by Western blotting analysis; type: cell-based; in short: as §2
# [14] = test system: MDA-MB-468; assay: Inhibition of HSP70 in human MDA-MB-468 cells assessed as Raf-1 degradation at 0.5 to 25 uM by Western blotting analysis; type: cell-based; in short: as §2
# [15] = test system: HEK293; assay: Inhibition of human HSP70 expressed in HEK293 cells assessed as inhibition of refolding of heat denatured luciferase at 10 uM incubated for 1 hr followed by heat treatment measured after 2 hrs by Western blotting analysis; type: cell-based
# In short: (§3)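 HEK293 cells cotransfected with C-terminal HA-luciferase plus N-terminal Flag-human Hsp70 or control vector. Two days later: cycloheximide 50 μg/mL, compound at 10 μM added just before 1 h at 45 °C, then recovery at 37 °C up to 2 h. Triton X-100 lysates cleared at 20000g; luciferase activity normalized to protein, expressed as % of pre-heat-shock activity; soluble proteins immunoblotted.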
# [16] = test system: MIA PaCa-2; assay: Inhibition of HSP70 in human MIAPaCa2 cells assessed as STAT-3 degradation at 1 to 20 uM by Western blotting analysis; type: cell-based; in short: as §2
# [17] = test system: HEK293; assay: Inhibition of HSP70 in HEK293 cells assessed as inhibition of refolding of heat denatured luciferase at 10 uM incubated for 1 hr followed by heat treatment measured after 2 hrs by Western blotting analysis; type: cell-based; details: Homo sapiens; in short: as §3
# Chain of Heat shock protein HSP 90-beta (Homo sapiens) (P08238 whole entry): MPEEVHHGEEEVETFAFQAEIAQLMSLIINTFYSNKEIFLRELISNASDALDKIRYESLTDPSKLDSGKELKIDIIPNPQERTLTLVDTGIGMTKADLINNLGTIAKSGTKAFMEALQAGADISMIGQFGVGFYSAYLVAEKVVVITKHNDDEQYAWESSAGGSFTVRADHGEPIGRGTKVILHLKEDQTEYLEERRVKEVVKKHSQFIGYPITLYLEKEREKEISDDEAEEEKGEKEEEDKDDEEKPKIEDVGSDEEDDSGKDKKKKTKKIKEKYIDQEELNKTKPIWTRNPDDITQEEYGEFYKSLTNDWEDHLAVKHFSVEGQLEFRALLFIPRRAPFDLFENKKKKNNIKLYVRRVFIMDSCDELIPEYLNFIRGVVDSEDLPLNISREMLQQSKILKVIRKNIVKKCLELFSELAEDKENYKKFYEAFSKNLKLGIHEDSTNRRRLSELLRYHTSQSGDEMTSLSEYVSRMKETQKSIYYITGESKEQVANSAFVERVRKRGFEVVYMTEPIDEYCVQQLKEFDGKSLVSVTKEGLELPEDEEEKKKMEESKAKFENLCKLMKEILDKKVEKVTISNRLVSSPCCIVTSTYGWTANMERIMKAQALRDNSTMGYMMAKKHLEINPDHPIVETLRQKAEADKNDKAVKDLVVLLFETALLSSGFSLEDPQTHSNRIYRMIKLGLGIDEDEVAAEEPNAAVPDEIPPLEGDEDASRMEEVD
# Chain of Receptor-type tyrosine-protein kinase FLT3 (Homo sapiens) (P36888 whole entry): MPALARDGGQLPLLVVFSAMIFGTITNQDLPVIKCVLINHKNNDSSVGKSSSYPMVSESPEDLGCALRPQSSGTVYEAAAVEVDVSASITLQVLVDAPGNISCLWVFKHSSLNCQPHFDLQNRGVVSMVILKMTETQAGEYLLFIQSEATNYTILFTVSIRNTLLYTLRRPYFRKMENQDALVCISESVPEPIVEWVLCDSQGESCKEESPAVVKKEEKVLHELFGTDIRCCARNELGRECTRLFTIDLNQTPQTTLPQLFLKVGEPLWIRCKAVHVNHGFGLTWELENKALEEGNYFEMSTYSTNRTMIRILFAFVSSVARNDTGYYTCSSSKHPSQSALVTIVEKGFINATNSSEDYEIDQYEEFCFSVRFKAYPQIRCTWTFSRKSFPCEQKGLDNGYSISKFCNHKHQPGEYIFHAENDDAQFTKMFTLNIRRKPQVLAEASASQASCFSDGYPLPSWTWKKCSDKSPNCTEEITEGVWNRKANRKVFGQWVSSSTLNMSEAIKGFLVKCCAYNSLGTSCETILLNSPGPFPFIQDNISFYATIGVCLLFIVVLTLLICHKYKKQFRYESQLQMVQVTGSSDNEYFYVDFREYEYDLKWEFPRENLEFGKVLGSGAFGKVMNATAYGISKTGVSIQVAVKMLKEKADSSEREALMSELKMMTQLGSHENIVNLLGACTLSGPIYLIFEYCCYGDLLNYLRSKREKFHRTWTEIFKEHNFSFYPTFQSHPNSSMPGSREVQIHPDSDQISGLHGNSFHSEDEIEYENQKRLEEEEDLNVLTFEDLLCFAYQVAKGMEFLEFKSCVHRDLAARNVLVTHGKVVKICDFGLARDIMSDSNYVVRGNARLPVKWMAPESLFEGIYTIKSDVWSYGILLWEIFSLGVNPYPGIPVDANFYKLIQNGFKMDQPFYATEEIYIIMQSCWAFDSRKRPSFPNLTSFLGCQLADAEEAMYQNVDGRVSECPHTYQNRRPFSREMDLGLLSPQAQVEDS
pIC50 [1],INH [5],SMILES,pIC50 [2],INH [3],INH [4],GI [6],INH [7],other results
4.01,–,CCC(=O)Nc1ccnc(Sc2c(C)nc(N3CCN(C)CC3)nc2C)n1,–,–,–,–,–,–
5.77,–,CN1CCN(c2ncc(Sc3cccc(NC(=O)C4CCCN4)c3)c(OCc3ccccc3)n2)CC1 (stereo not given),5.54,–,–,–,–,–
5.11,–,CN1CCN(c2ncc(Sc3cccc(NC(=O)CN)c3)c(OCc3ccncc3)n2)CC1,4.97,–,–,–,–,–
4.99,–,CC(=O)Nc1cccc(Sc2cnc(N3CCN(C)CC3)nc2OCc2ccccc2)c1,5.28,–,–,–,–,–
4.02,–,CCOc1nc(N2CCN(C)CC2)nc(OCC)c1Sc1nc(N)cc(NC(=O)C2CC2)n1,–,–,–,–,–,–
–,> 500 µM,C=CC(=O)Nc1ccnc(Sc2c(C)nc(N3CCN(C)CC3)nc2C)n1,–,5 µM,4 µM,1.8 µM,5 µM,–
4.49,> 250 µM,Cc1nc(N2CCN(C)CC2)nc(C)c1Sc1nccc(NC(=O)c2ccco2)n1,4.52,25 µM,25 µM,30 µM,30 µM,–
< 4.30,> 500 µM,CCCCCCCC(=O)Nc1cc(N)nc(Sc2c(OC)nc(N3CCN(C)CC3)nc2OC)n1,–,> 25 µM,> 25 µM,–,>25 µM,–
4.70,> 250 µM,COc1nc(N2CCN(C)CC2)ccc1Sc1cccc(NC(=O)c2ccccc2)c1,5.33,20 µM,19 µM,20 µM,25 µM,–
5.39,–,CN1CCN(c2ncc(Sc3cccc(NC(=O)c4ccccc4)c3)c(OCc3ccccc3)n2)CC1,5.51,–,–,–,–,–
3.99,–,CCC(=O)Nc1ccnc(Sc2ccc(N3CCN(C)CC3)nc2OC)n1,–,–,–,–,–,–
4.60,> 500 µM,COc1nc(N2CCN(C)CC2)nc(OC)c1Sc1nc(N)cc(NC(=O)CCN(C)C)n1,4.83,50 µM,70 µM,–,75 µM,–
4.74,> 500 µM,COc1nc(N2CCN(C)CC2)nc(OC)c1Sc1cccc(NC(=O)CN)c1,4.65,20 µM,20 µM,25 µM,40 µM,–
4.41,–,CCC(=O)Nc1cccc(Sc2ccc(N3CCN(C)CC3)nc2OC)c1,–,–,–,–,–,–
4.17,–,Cc1nc(N2CCN(C)CC2)nc(C)c1Sc1nccc(NC(=O)C2CC2)n1,4.22,–,–,–,–,–
4.89,> 500 µM,COc1nc(N2CCN(C)CC2)ncc1Sc1cccc(NC(=O)CN)c1,4.60,15 µM,18 µM,15 µM,19 µM,–
–,–,COc1nc(N2CCN(C)CC2)nc(OC)c1Sc1cccc(NC(=O)C2CCCCC2)c1,–,–,–,–,–,IC50 ([1]; molm-13): ND(Insoluble); IC50 ([2]; kasumi 1): ND(Insoluble)

pIC50 [1],INH [5],SMILES,pIC50 [2],INH [3],INH [4],GI [6],INH [7],other results
5.72,> 500 µM,CN1CCN(c2ncc(Sc3cccc(NC(=O)CN)c3)c(OCc3ccccc3)n2)CC1,5.64,1.2 µM,1.5 µM,2.1 µM,1.5 µM,inhibition [8]: Dose-dependent effect; inhibition [9]: Active; inhibition [10]: Active; inhibition [11]: Active; inhibition [12]: Active; inhibition [13]: Active; inhibition [14]: Active; inhibition [15]: Active; inhibition [16]: Active; inhibition [17]: Active
4.22,> 250 µM,COc1nc(N2CCN(C)CC2)nc(OC)c1Sc1cccc(NC(=O)C2CCC2)c1,4.33,45 µM,70 µM,70 µM,75 µM,–
–,> 500 µM,C=CC(=O)Nc1cc(N)nc(Sc2c(OCC)nc(N3CCN(C)CC3)nc2OCC)n1,–,2.5 µM,1 µM,1.1 µM,1.5 µM,–
3.78,> 500 µM,COc1nc(N2CCN(C)CC2)nc(OC)c1Sc1nc(N)cc(NC(C)=O)n1,–,150 µM,125 µM,–,180 µM,–
4.49,–,COc1nc(N2CCN(C)CC2)ccc1Sc1cccc(NC(=O)C2CC2)c1,4.44,–,–,–,–,–
4.20,–,COc1nc(N2CCN(C)CC2)ccc1Sc1nccc(NC(=O)C2CC2)n1,4.23,–,–,–,–,–
4.19,> 500 µM,CCC(=O)Nc1cccc(Sc2c(OC)nc(N3CCN(C)CC3)nc2OC)c1,–,80 µM,75 µM,55 µM,75 µM,–
5.62,–,CC(C)C(N)C(=O)Nc1cccc(Sc2cnc(N3CCN(C)CC3)nc2OCc2ccccc2)c1 (stereo not given),5.51,–,–,–,–,–
4.43,> 250 µM,CCOc1nc(N2CCN(C)CC2)nc(OCC)c1Sc1nc(N)cc(NC(=O)CC)n1,4.29,70 µM,50 µM,55 µM,80 µM,–
< 3.60,–,CN1CCN(c2ccc(Sc3cccc(NC(=O)CN)c3)c(O)n2)CC1,–,–,–,–,–,–
5.10,497 µM,COc1nc(N2CCN(C)CC2)nc(OC)c1Sc1cccc(NC(=O)c2ccccc2)c1,5.09,10 µM,7.5 µM,8 µM,7.5 µM,–
4.60,–,CN1CCN(c2ncc(Sc3cccc(NC(=O)CN)c3)c(-c3ccccc3)n2)CC1,4.68,–,–,–,–,–
3.85,–,CCC(=O)Nc1ccnc(Sc2c(OC)nc(N3CCN(C)CC3)nc2OC)n1,–,–,–,–,–,–
4.68,–,COc1nc(N2CCN(C)CC2)ccc1Sc1cccc(NC(=O)CN)c1,4.72,–,–,–,–,–
3.82,–,COc1nc(N2CCN(C)CC2)nc(OC)c1Sc1nccc(NC(C)=O)n1,–,–,–,–,–,–
5.70,–,CC(N)C(=O)Nc1cccc(Sc2cnc(N3CCN(C)CC3)nc2OCc2ccccc2)c1 (stereo not given),5.32,–,–,–,–,–
4.19,–,C=CCC(=O)Nc1cccc(Sc2c(OC)nc(N3CCN(C)CC3)nc2OC)c1,–,–,–,–,–,–
